This note sets out measurements from ChEMBL document CHEMBL1123648, “Synthesis, chemical reactivity, and antileukemic activity of 5-substituted 6,7-bis(hydroxymethyl)pyrrolo[1,2-c]thiazole biscarbamates and the corresponding sulfoxides and sulfones” (1987).

Assay [1] in a line: Percent increase in life span of test animals compared to untreated tumor-bearing control group B animals at a dose of 12.5 mg/kg. It is filed as functional. As to conditions: Mus musculus.
Assay [2] has as its system P388. The assay can be described thus: Log cell population relative to cell population at the beginning of treatment compared to control group B at a dose of 6.25 mg/kg. It is filed as functional, Mus musculus.
Assay [3] is described as follows: Toxicity day survivors expressed as number of animals that survived to day five/ number of test animals under control group B at a dose of 100 mg/kg; 6 survived out of 6. It is filed as functional, Mus musculus.
Assay [4] in a line: Antileukemic activity against Murine P388 lymphocytic leukemia and toxicity day survivors expressed as number of animals that survived to day five/ number of test animals under control group B at a dose of 6.5 mg/kg; 6 survived out of 6. It is filed as functional, Mus musculus.
Assay [5] in a line: Percent increase in life span of test animals compared to untreated tumor-bearing control group B animals at a dose of 50 mg/kg. It is filed as functional. As to conditions: Mus musculus.
Assay [6] can be described thus: Antileukemic activity against Murine P388 lymphocytic leukemia, body weight difference of the test animals compared to control group B animals at a dose of 50 mg/kg. It is filed as functional, Mus musculus. The arrangement: unit not given here. In a few lines:
(§1)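 CD2F1 mice implanted intraperitoneally with ascitic fluid carrying ca. 1×10^6 P388 cells, under the NCI protocol. Dosing was intraperitoneal, starting 24 h after inoculation, then every 24 h for five doses in total. The body weight difference of treated mice is taken against untreated controls. Toxicity day survivors are the mice alive at day five out of those tested.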

Assay [7] in a line: Toxicity day survivors expressed as number of animals that survived to day five/ number of test animals under control group B at a dose of 25 mg/kg; 6 survived out of 6. It is filed as functional, Mus musculus.
A short description of assay [8]: Antileukemic activity against Murine P388 lymphocytic leukemia, body weight difference of the test animals compared to control group B animals at a dose of 6.25 mg/kg. It is filed as functional, Mus musculus. The method in brief:
as §1

Assay [9] in a line: Toxicity day survivors expressed as number of animals that survived to day five/ number of test animals under control group B at a dose of 12.5 mg/kg. It is filed as functional, Mus musculus.
Assay [10] in a line: Percent increase in life span of test animals compared to untreated tumor-bearing control group B animals at a dose of 6.25 mg/kg. It is filed as functional. As to conditions: Mus musculus.
A short description of assay [11]: Antileukemic activity against Murine P388 lymphocytic leukemia, body weight difference of the test animals compared to control group B animals at a dose of 25 mg/kg. It is filed as functional, Mus musculus. On the set-up: unit not given here. The method in brief: as §1
Assay [12] is described as follows: Antileukemic activity against Murine P388 lymphocytic leukemia, body weight difference of the test animals compared to control group B animals at a dose of 100 mg/kg. It is filed as functional, Mus musculus. On the set-up: unit not given here. The method in brief:
as §1

A short description of assay [13]: Toxicity day survivors expressed as number of animals that survived to day five/ number of test animals under control group B at a dose of 50 mg/kg; 6 survived out of 6. It is filed as functional, Mus musculus.
Assay [14] can be described thus: Antileukemic activity against Murine P388 lymphocytic leukemia, body weight difference of the test animals compared to control group B animals at a dose of 12.5 mg/kg. It is filed as functional, Mus musculus. On the set-up: unit not given here. In a few lines: as §1
In assay [15] the test system is P388. The experiment in a line: Log cell population relative to cell population at the beginning of treatment compared to control group B at a dose of 12.5 mg/kg. It is filed as functional, Mus musculus.
Assay [16] in a line: Toxicity day survivors expressed as number of animals that survived to day five/ number of test animals under control group B at a dose of 12.5 mg/kg; 6 survived out of 6. It is filed as functional, Mus musculus.
Assay [17] deals with P388. The experiment in a line: Log cell population relative to cell population at the beginning of treatment compared to control group B at a dose of 50 mg/kg. It is filed as functional, Mus musculus.
Assay [18] relates to P388. The experiment in a line: Log cell population relative to cell population at the beginning of treatment compared to control group B at a dose of 25 mg/kg. It is filed as functional, Mus musculus.
Assay [19] is described as follows: Percent increase in life span of test animals compared to untreated tumor-bearing control group B animals at a dose of 100 mg/kg. It is filed as functional. As to conditions: Mus musculus.
Assay [20] has as its system P388. The experiment in a line: Log cell population relative to cell population at the beginning of treatment compared to control group B at a dose of 100 mg/kg. It is filed as functional, Mus musculus.
The nature of assay [21]: Percent increase in life span of test animals compared to untreated tumor-bearing control group B animals at a dose of 25 mg/kg. It is filed as functional. As to conditions: Mus musculus.
A short description of assay [22]: Percent increase in life span of test animals compared to untreated tumor-bearing control group C animals at a dose of 200 mg/kg. It is filed as functional. As to conditions: Mus musculus.
A short description of assay [23]: Antileukemic activity against Murine P388 lymphocytic leukemia, body weight difference of the test animals compared to control group C animals at a dose of 50 mg/kg. It is filed as functional, Mus musculus. On the set-up: unit not given here. In a few lines: as §1
Assay [24] in a line: Percent increase in life span of test animals compared to untreated tumor-bearing control group C animals at a dose of 100 mg/kg. It is filed as functional. As to conditions: Mus musculus.
Assay [25] has as its system P388. The assay can be described thus: Log cell population relative to cell population at the beginning of treatment compared to control group C at a dose of 200 mg/kg. It is filed as functional, Mus musculus.
Assay [26] is described as follows: Toxicity day survivors expressed as number of animals that survived to day five/ number of test animals under control group C at a dose of 100 mg/kg; 6 survived out of 6. It is filed as functional, Mus musculus.
Assay [27] has as its system P388. The assay can be described thus: Log cell population relative to cell population at the beginning of treatment compared to control group A at a dose of 50 mg/kg. It is filed as functional, Mus musculus.
Assay [28] can be described thus: Antileukemic activity against Murine P388 lymphocytic leukemia, body weight difference of the test animals compared to control group C animals at a dose of 100 mg/kg. It is filed as functional, Mus musculus. On the set-up: unit not given here. In a few lines:
as §1

Assay [29] can be described thus: Antileukemic activity against Murine P388 lymphocytic leukemia, body weight difference of the test animals compared to control group C animals at a dose of 200 mg/kg. It is filed as functional, Mus musculus. In a few lines: as §1
The nature of assay [30]: Toxicity day survivors expressed as number of animals that survived to day five/ number of test animals under control group C at a dose of 50 mg/kg; 6 survived out of 6. It is filed as functional, Mus musculus.
In assay [31] the test system is P388. The assay can be described thus: Log cell population relative to cell population at the beginning of treatment compared to control group C at a dose of 25 mg/kg. It is filed as functional, Mus musculus.
Assay [32] is described as follows: Toxicity day survivors expressed as number of animals that survived to day five/ number of test animals under control group C at a dose of 200 mg/kg; 6 survived out of 6. It is filed as functional, Mus musculus.
The nature of assay [33]: Percent increase in life span of test animals compared to untreated tumor-bearing control group C animals at a dose of 25 mg/kg. As to conditions: Mus musculus. It is filed as functional.
The subject of assay [34] is P388. The assay can be described thus: Log cell population relative to cell population at the beginning of treatment compared to control group C at a dose of 100 mg/kg. It is filed as functional, Mus musculus.
Assay [35] can be described thus: Antileukemic activity against Murine P388 lymphocytic leukemia, body weight difference of the test animals compared to control group C animals at a dose of 25 mg/kg. It is filed as functional, Mus musculus. In a few lines: as §1
Assay [36] is described as follows: Percent increase in life span of test animals compared to untreated tumor-bearing control group C animals at a dose of 50 mg/kg. It is filed as functional. As to conditions: Mus musculus.
A short description of assay [37]: Toxicity day survivors expressed as number of animals that survived to day five/ number of test animals under control group C at a dose of 25 mg/kg; 6 survived out of 6. It is filed as functional, Mus musculus.

Regarding `CC(C)NC(=O)OCc1c(COC(=O)NC(C)C)c(-c2ccc(Cl)c(Cl)c2)n2c1CS(=O)(=O)C2`, in assay [1], the ILS at 12.5 mg/kg was -13%. The KE in the assay on P388 [2] is -1.47. In addition, the TDS in [3], in [4], in assay [7], in [9] and in assay [13] was 6 in each case. Moreover, the ILS at 50 mg/kg in assay [5] is -14%. Further, the BWD was -0.8 in assay [6]; -0.6 in [8]; 0.4 in assay [11]; -2.3 in assay [12]; 1.3 in [14]. For the same compound, in assay [10], the ILS at 6.25 mg/kg worked out at 1%.
For `Cc1c(COC(=O)NC(C)C)c(COC(=O)NC(C)C)c2n1CS(=O)(=O)C2`, the ILS at 12.5 mg/kg in assay [1] was 42%. Also, the KE is recorded as 0.85 in the assay with P388 [15], 4.71 in the assay with P388 [17], 2.39 in the assay on P388 [18] and over 6.77 in the assay on P388 [20]. In addition, the TDS in assay [16], in [3], in assay [7] and in assay [13] was 6 throughout. The ILS at 50 mg/kg in assay [5] is 84%. Also, the BWD in [6] is given as -1.8; in [11], -1.8; in [12] it was -4; in [14], -1.1. For the same compound, the ILS at 100 mg/kg in assay [19] came out at 118%. Also, the ILS at 25 mg/kg in assay [21] turned out to be 59%.
With `CNC(=O)OCc1c(COC(=O)NC)c2n(c1C)C[S+]([O-])C2` (stereo unspecified), the ILS at 200 mg/kg in assay [22] came out at 15%. The BWD in assay [23] is 1.1; in [28] it was 0.8; in [29], 0.4; in [35] it was 0. Also, the ILS at 100 mg/kg in assay [24] worked out at 22%. For the same compound, the KE in the assay with P388 [25] is given as -0.08; in the assay with P388 [27] it was -0.09; in the assay on P388 [31], -0.09; in the assay with P388 [34] it was -0.05. Also, the TDS in assay [26], in assay [30], in [32] and in assay [37] was 6 throughout. Moreover, in assay [33], the ILS at 25 mg/kg was found to be 13%. The ILS at 50 mg/kg in assay [36] was 13%.
